Assay [1] deals with SW-620. The assay is described as follows: Induction of apoptosis in human SW-620 cells assessed as late apoptotic cells at 0.5 uM measured after 24 hrs by PI/Annexin V staining based flow cytometry assay (reference value: 3.66%). In kind it is functional.
For a further assay, the system named is PANC-1. The assay is described as follows: Induction of cell cycle arrest in human PANC-1 cells assessed as accumulation of cells in G2 phase at 0.5 uM measured after 24 hrs by PI staining based flow cytometry method (reference value: 3.63%). In kind it is functional.
For assay [2], the system named is RKO. The assay is described as follows: Induction of apoptosis in human RKO cells assessed as increase in ROS levels at 0.25 uM measured after 24 hrs by DCFH-DA staining based flow cytometry method relative to control. Type of assay: functional. In a few lines: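 Cells at 5×10^5 per well exposed to 0.25 or 0.5 µM for 24 h, then loaded with 5 µM DCFH-DA in serum-free medium 30 min at 37 °C; washed, harvested, read by flow cytometry (ex 488/em 525 nm). ROS given as ratio of treated to control; at least three experiments.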

In assay [3] the test system is SW-620. The assay is described as follows: Induction of cell cycle arrest in human SW-620 cells assessed as reduction in cdc2 expression at 0.5 to 1 uM measured after 24 hrs by western blot assay. In kind it is functional, cell-based. The note with it: dose 0.5-1 µM. Put shortly: (§1)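 RKO or SW620 cells (4×10^5–5×10^5 per well) exposed to 0.5 or 1 μM or DMSO for 24 h. Lysed in SDS loading buffer, boiled, run on 8–15% SDS-PAGE and moved to PVDF. Blocked in 5% milk, probed overnight at 4 °C with anti-Cdc2 or anti-cyclin B1 (1:1000), β-actin as reference. HRP secondary and ECL detection. Done at least three times.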

A further assay relates to HUVEC. Put plainly: Anti-vascular activity against human HUVEC cells assessed as inhibition of cell migration at 0.5 to 1 uM measured after 24 hrs by cell migration assay. The note with it: dose 0.5-1 µM. Type of assay: functional, cell-based.
Assay [4] has as its system RKO. Put plainly: Induction of cell cycle arrest in human RKO cells assessed as reduction in cdc2 expression at 0.5 to 1 uM measured after 24 hrs by western blot assay. The note with it: dose 0.5-1 µM. Type of assay: functional, cell-based. In a few lines:
as §1

Activity calls are given as the source filed them. The calls are words filed in the database; no cut-off is given here.

`COc1ccc(S(=O)(=O)Nc2cccnc2-c2ccc(C#N)c(F)c2)cc1`: the results for the Activity with SW-620 [1], in the assay on PANC-1 and in the assay with HUVEC were 3.11%, 15.67% and “Dose-Dependent Effect”, respectively. Also, the “fold change (FC)” value in the assay on RKO [2] was 1.5. Moreover, the result in the assay on SW-620 [3] and with RKO [4] was Active.

These data come from ChEMBL document CHEMBL4819012, “Discovery of novel 2-aryl-3-sulfonamido-pyridines (HoAns) as microtubule polymerization inhibitors with potent antitumor activities” (Eur J Med Chem, 2021).
